Sampled rows, rich in hits. Any-hit rate of the full collection: about 2%.
XiGFP reactiv = activators of X-chromosome reactivation in mouse fibroblasts. AID 743238. XiGFP mouse fibroblasts, % GFP-positive cells imaging, 3 d; cells co-treated with 5-aza-dC sensitizer; scaled so ellipticine positive control = 100%. actives 0.055% (n = 360,000). activation, % at 7.58 µM;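 active = mean normalized replicate activation at least 10% and every replicate at or above 10%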;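 note: 0% = median of on-plate neutral control wells and 100% = ellipticine 6 µM median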
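System: XiGFP fibroblasts, SV40-immortalized. Medium: DMEM plus 5-aza-dC sensitizer. Doses: single point. Timing: 3 d treatment, 15 min room-temperature fixation. Control set: ellipticine 6 µM.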
SR-BI HDL uptake = blocks mouse SR-BI lipid uptake from DiI-HDL; inhibition, % at 12.5 µM; actives 0.96% (n = 320,000); ldlA[mSR-BI] CHO cells, DiI-HDL uptake fluorescence, 3 h; AID 488896; Q61009;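 active = mean replicate inhibition of at least 70% and a set share of replicates each scoring 70 or more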;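 note: 0% = median of neutral control wells and 100% = median of positive control wells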
NSD2 inh = inhibitors of human histone methyltransferase NSD2; O96028; NSD2 peptide methylation, AlphaScreen, 120 min; inhibition, % at 12.5 µM; actives 0.54% (n = 310,000); AID 743445; in the data active = inhibition above about 50%
Target sequence (O96028 whole entry, looked up): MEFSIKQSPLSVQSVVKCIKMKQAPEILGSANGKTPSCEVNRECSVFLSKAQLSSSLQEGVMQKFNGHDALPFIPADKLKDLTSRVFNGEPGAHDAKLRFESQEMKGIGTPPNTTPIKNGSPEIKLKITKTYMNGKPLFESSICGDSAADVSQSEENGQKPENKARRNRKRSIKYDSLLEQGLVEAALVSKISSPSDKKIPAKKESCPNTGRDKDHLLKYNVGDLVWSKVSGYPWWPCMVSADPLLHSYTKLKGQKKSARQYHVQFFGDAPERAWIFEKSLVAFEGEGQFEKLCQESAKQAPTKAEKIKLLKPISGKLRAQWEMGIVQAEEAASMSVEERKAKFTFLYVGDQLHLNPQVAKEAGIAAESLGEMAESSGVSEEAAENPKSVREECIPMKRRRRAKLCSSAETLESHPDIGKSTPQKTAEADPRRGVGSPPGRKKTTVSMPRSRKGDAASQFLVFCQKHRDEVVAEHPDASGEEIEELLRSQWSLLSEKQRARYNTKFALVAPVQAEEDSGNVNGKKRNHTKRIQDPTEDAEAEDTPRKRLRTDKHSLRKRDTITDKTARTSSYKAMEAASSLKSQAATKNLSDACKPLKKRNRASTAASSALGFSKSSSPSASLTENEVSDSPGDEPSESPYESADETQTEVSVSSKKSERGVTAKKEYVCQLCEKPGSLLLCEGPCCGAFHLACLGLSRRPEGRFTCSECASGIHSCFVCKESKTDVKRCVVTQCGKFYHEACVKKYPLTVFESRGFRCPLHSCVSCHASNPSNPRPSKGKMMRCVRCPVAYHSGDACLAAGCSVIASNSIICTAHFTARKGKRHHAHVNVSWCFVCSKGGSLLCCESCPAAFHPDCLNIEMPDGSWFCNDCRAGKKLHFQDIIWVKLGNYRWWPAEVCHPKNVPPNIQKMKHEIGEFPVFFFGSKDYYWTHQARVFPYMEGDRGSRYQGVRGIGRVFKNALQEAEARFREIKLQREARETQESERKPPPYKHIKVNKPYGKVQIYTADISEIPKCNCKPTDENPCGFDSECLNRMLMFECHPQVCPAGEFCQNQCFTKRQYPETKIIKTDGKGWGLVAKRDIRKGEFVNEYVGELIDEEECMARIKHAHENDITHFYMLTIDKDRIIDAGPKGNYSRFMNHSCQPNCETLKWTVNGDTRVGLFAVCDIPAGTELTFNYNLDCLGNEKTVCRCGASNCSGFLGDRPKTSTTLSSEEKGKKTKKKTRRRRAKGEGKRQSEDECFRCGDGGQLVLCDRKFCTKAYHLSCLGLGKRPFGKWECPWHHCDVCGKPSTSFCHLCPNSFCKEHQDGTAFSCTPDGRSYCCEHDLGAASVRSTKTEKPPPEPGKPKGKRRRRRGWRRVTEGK
ARNT-TACC3 inh = ARNT/TACC3 interaction disruption | inhibition, % at 9.99 µM | actives 0.66% (n = 390,000) | AID 623870 | Q9Y6A5 | AlphaScreen His-ARNT PAS-B/GST-TACC3 binding, luminescence; TACC3 fragment carries E629A point mutation;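 active = mean inhibition of replicates at least 50% and at least half of replicates each reaching 50%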;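 note: 0% = complete ARNT plus TACC3 wells and 100% = ARNT alone without TACC3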
HGIII-sPLA2 inh = Blocks human group III sPLA2 activity; Q9NZ20; QFRET BODIPY PC-A2 liposome hydrolysis, fluorescence; inhibition, % at 12.2 µM; actives 0.56% (n = 370,000); AID 743126;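 active = inhibition above mean plus 3 SD of compounds lying within the high and low control bounds, cut at about 19% in these data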;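 note: 0% = median of test compound wells and 100% = no enzyme DMSO wells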
SR-BI DiI-HDL act = activators of SR-BI mediated HDL lipid uptake. activation, % at 12.5 µM. CHO ldlA[mSR-BI] cells, DiI-HDL uptake fluorescence, 3 h; 100 = double the neutral-control signal. actives 0.096% (n = 320,000). AID 504775;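 active = mean replicate activation of at least 60% and every replicate at or above 60%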;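 note: 0% = median plate neutral-control signal and 100% = twice that signal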
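Assay system: CHO ldlA[mSR-BI] cells, LDL receptor-null, SR-BI overexpressing; medium: Ham's F12 with 0.5% BSA, HEPES 25 mM, pH 7.4; also added: DiI-HDL 10 µg/mL; timing: 3 h uptake period with compound, 37 °C; signal: DiI fluorescence, bottom read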
AlphaScreen ctr = AlphaScreen artifact in ARNT/TACC3 counter-screen; shares compounds with ARNT-TACC3 inh; His-ARNT PASB-GST AlphaScreen artifact counter-screen, luminescence; AC50, µM (series often up to 68 µM), without a hit: at the highest dose activity change, negative = signal decrease; actives 50% (n = 1,200);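 active = every separate test run was called active for a drop in luminescence, with AC50 within twice the top valid dose, actives reach about 71 µM in these data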
* hit, by the source's call; / = not tested or not shown; [ ] = dose if it differs, or a comment.

SMILES	XiGFP reactiv	SR-BI HDL uptake	NSD2 inh	ARNT-TACC3 inh	HGIII-sPLA2 inh	SR-BI DiI-HDL act	AlphaScreen ctr
Cc1ccc(S(=O)(=O)CCc2nnc(NC(=O)c3ccccn3)s2)cc1	/	-1	/	73*	/	1	34µM*
COc1ccc(/C=N/Nc2nncn2N)cc1Br	0	-21	14	55*	-12	21	-19%
O=C(CSc1nnc(-c2ccccn2)o1)Nc1ccccc1Cl	0	-15	-3	75*	0	15	-27%
CC(C)c1cccc(O)c(=O)c1	/	-12	/	-25	12	12	/
O=[N+]([O-])c1cccc(/C=N/Nc2nc(NCc3ccccc3)nc(N3CCOCC3)n2)c1O	0	-15	7	59*	-4	15	14µM*
CC(=O)c1c(C)[nH]c(C(=O)OCC(=O)Nc2ccc(Cl)c(S(=O)(=O)N(C)C)c2)c1C	0	/	-1	-4	-24	/	/
O=C(O)c1cc(-c2cccs2)nn1-c1ccc(F)cc1	0	-12	-1	-6	1	12	/
O=C(NCc1ccc(F)cc1)c1cccnc1	0	-30	-3	-2	-1	30	/
COc1ccc2nc(C)cc(Nc3ccc(C)cc3)c2c1	0	-8	14	13	7	8	/
Cc1[nH]cnc1CN1CCc2c(c3ccccc3n2C)C1=O	0	2	/	28*	1	-2	-8%
COc1ccccc1NC(=O)Cc1coc2cc(C)ccc12	/	14	-2	-3	-5	-14	/
Cc1cc(NC(c2ccc(Cl)cc2)c2ccc3cccnc3c2O)no1 (configuration not stated)	/	49	/	55*	35*	-49	10µM*
Oc1c(Cl)cc(CN2CCOCC2)c2cccnc12	0	27	4	71*	11	-27	7.3µM*
O=C(N[C@@H]1CC[C@@H](CCn2cc(-c3ccccn3)nn2)O[C@@H]1CO)c1cccnc1	0	/	/	81*	/	/	44µM*
Oc1c(CN2CCCCC2)cc(Br)c2cccnc12	/	-19	-2	64*	7	19	5.6µM*
c1ccc(-c2cnnc(-c3ccccn3)n2)cc1	0	-19	/	57*	3	19	26µM*
Cc1cc(C)c2nc(C)cc(N/N=C/c3ccc(O)cc3)c2c1	2	-4	0	55*	-21	4	32µM*
N#CC(c1ccccc1)c1ccc([N+](=O)[O-])cc1 (configuration not stated)	0	/	5	/	-3	/	/
Fc1ccc(-c2nc(-c3cccs3)no2)cc1	0	/	-2	-1	1	/	/
COc1ccc(NC(=O)CSc2nncn2C)cc1	0	-28	-2	-9	-1	28	/
c1ccc(-c2nnc(-c3ccccn3)nc2NCc2cccnc2)cc1	/	/	/	/	/	/	0.69µM*
Cc1ccc(S(=O)(=O)NC(=O)c2cc(C)n(CCCn3ccnc3)c2C)cc1	/	-2	-1	53*	-1	2	-3%
O=C(Nc1ccnc(-c2cccnc2)n1)c1ccc(F)cc1	/	/	-3	/	/	/	/
CC(C)(C)CCNc1nc(-c2ccccn2)nnc1-c1ccccc1	/	/	/	/	-1	/	2.2µM*
CC(C)CC#Cc1ccc2c(c1)O[C@H](CN(C)Cc1ccccc1)[C@@H](C)CN([C@H](C)CO)S2(=O)=O	-1	/	/	/	/	/	/
SMILES	XiGFP reactiv	SR-BI HDL uptake	NSD2 inh	ARNT-TACC3 inh	HGIII-sPLA2 inh	SR-BI DiI-HDL act	AlphaScreen ctr
CCCCCCN=C(C)C1=C(O)C(C(=O)OC)C(C)(C)CC1=O (configuration not stated)	/	3	2	-1	-10	-3	/
O=C(CN1C(=O)/C(=C\c2cccs2)SC1=S)Nc1cccc(C(=O)O)c1	0	17	7	57*	-7	-17	-10%
Cc1ccc(-c2cc(C(=O)NN=Cc3ccccc3OCC(=O)O)[nH]n2)cc1	/	/	13	/	-6	/	/
CCC(C(=O)Nc1cc(Cl)c(OC)cc1OC)c1ccccc1 (configuration not stated)	0	17	-6	0	0	-17	/
COc1cc2c(cc1OC)-c1c(OC)c(OC)cc3ccnc(c13)C2=O	0	37	/	41	3	-37	/
Cc1c(CCC(=O)O)c(=O)oc2c(C)c3occ(-c4ccc(Cl)cc4)c3cc12	0	2	11	56*	-8	-2	62µM*
CCOC(=O)c1c(C)[nH]c(N=Nc2cccc(C)c2)c1C	/	51	/	36*	-25	-51	21µM*
CCC(=O)NC(c1cc(Cl)c2cccnc2c1O)C1CC1 (configuration not stated)	0	-5	/	58*	10	5	37µM*
CCc1ccccc1NC(=O)C1CCN(C(=O)c2ccc([N+](=O)[O-])cc2)CC1	0	1	-2	/	3	-1	/
c1ccc(-c2cn(C[C@H]3CC[C@H](Cn4cc(-c5ccccn5)nn4)O3)nn2)nc1	0	-29	/	72*	5	29	7.8µM*
CCN1CCN(C(=S)NCCOC)CC1	0	-26	1	/	1	26	/
CCCNC(=O)c1cccc(NC(=O)C(C)C)c1	0	0	-8	6	5	0	/
CC1CCCN(S(=O)(=O)c2ccc(C(=O)Nc3nnc(C4CC4)o3)cc2)C1 (configuration not stated)	1	1	2	51*	-6	-1	65µM*
CSc1ccccc1NC(=O)CN(C)C(=O)COc1cccc2cccnc12	0	-8	/	67*	-4	8	69µM*
O=c1oc2ccccc2c(O)c1C=NCc1ccccn1	/	-15	-5	58*	-7	15	1%
Cc1ccccc1CNC(=O)c1cc(-c2ccccc2)on1	/	/	/	/	/	/	2%[38 µM]
CC1CCN(C(=O)Cn2nc(C(F)(F)F)c3c2CCCC3)CC1	/	21	0	-7	8	-21	/
N#CC1=C(N)Oc2c(ccc3cccnc23)C1c1ccccc1 (configuration not stated)	0	5	2	57*	-17	-5	71µM*
O=C(Nc1ccc(F)c(F)c1)C1CCCCC1	0	1	/	-3	4	-1	/
